Experiments:
Hepatitis C virus [1] = assay: Antiviral activity against HCV genotype 1b infected in human HuH7 cells assessed as cytoprotection after 24 hrs; type: functional, organism-based, Hepacivirus hominis; details: Huh-7, 24 h
[2] = Cytotoxicity against human HuH7 cells after 24 hrs by MTS assay; type: cell-based, Huh-7
Hepatitis C virus [3] = assay: Inhibition of HCV genotype 1b NS5B after 90 mins; set-up: species or system Hepatitis C virus subtype 1b; details: 1.5 h
adenosine deaminase = assay: Stability of the compound assessed as compound remaining at 10 uM after 60 mins in presence of bovine adenosine deaminase; type: ADME; details: cattle, read-out: Stability
In short: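 Nucleosides (10 µM) were incubated at 37 °C with 0.0125 U/mL bovine adenosine deaminase in 0.01 M potassium phosphate pH 6.0 and sampled over 1 h. Reactions were quenched with ice-cold methanol containing 0.2% formic acid. Nucleoside was quantified by LC with triple-quadrupole MS in positive-ion MRM mode, and percent remaining taken at 60 min. Values are the mean of 2 independent experiments in duplicate.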

[4] = Plasma clearance in rat; type: ADME, organism-based
[5] = Plasma clearance in beagle dog at 0.5 mg/kg, iv after 24 hrs by LC-MS/MS analysis; type: ADME, organism-based, Canis lupus familiaris; set-up: dose 0.5 mg/kg, route intravenous
In short: (§1)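 Groups of 3 non-naive male beagle dogs received one dose as a solution in 5/5/5/85 ethanol/[…]/polyethylene glycol/50 mM aqueous citrate buffer (pH 3.3). Dosing was either 0.5 mg/kg by IV infusion or 1 mg/kg orally. EDTA-K3 plasma was sampled over 24 h, precipitated with acetonitrile (60% final), dried, reconstituted in 20% acetonitrile, and analysed by LC/MS/MS in positive-ion MRM mode.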

[6] = Volume of distribution in beagle dog at 0.5 mg/kg, iv after 24 hrs by LC-MS/MS analysis; type: ADME, organism-based, Canis lupus familiaris; set-up: dose 0.5 mg/kg, route intravenous; details: in vivo; in short: as §1
[7] = Elimination half life in beagle dog plasma at 0.5 mg/kg, iv after 24 hrs by LC-MS/MS analysis; type: ADME, organism-based, Canis lupus familiaris; set-up: dose 0.5 mg/kg, route intravenous; in short: as §1
[8] = Oral bioavailability in beagle dog at 1 mg/kg; type: ADME, organism-based, Canis lupus familiaris; details: in vivo; in short: as §1
Hepatocyte = assay: Prodrug activation in primary human hepatocytes assessed as compound triphosphate form at 10 uM after 1 hr; type: cell-based
In short: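 Primary human hepatocytes from two donors were grown confluent (0.88×10^6 cells/well) in Williams E medium with supplement. Cells were exposed to compound (10 µM) for 1 h, then drug-free medium for 23 h, and sampled during and after exposure. Cells were extracted in 70% methanol, dried, and resuspended in 1 mM ammonium phosphate pH 8.5. Triphosphate was quantified by LC/MS/MS. Two independent experiments were run in duplicate.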

Syrian golden hamster [9] = assay: Prodrug activation in Golden Syrian hamster liver assessed as compound triphosphate form at 10 mg/kg, po […]; type: organism-based, Mesocricetus auratus; set-up: dose 10 mg/kg, route oral; details: in vivo
In short: (§2)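 Groups of 12 Golden Syrian hamsters or Sprague–Dawley rats were dosed orally with nucleoside in water. Doses were 20 or 10 mg/kg in hamsters and 2 or 5 mg/kg in rats. Livers were harvested under isoflurane at 1, 4, 8 and 12 h and snap-frozen. Homogenate supernatant was dried, reconstituted in 1 mM ammonium phosphate pH 7.0, and triphosphate measured by LC/MS/MS, with endogenous ATP checked for stability. Values are mean±SD from 3 livers per time point.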

Rattus norvegicus [10] = assay: Prodrug activation in Sprague-Dawley rat liver assessed as compound triphosphate form at 5 mg/kg, po after […]; type: organism-based; set-up: dose 5 mg/kg, route oral; details: in vivo; in short: as §2
[11] = Oral bioavailability in Sprague-Dawley rat; type: ADME, organism-based; details: in vivo
Huh-7 = assay: Prodrug activation in human HuH7 cells assessed as compound triphosphate form at 10 uM after 24 hrs; details: huh-7, 24 h
Syrian golden hamster [12] = assay: Prodrug activation in Golden Syrian hamster liver assessed as compound triphosphate form at 20 mg/kg, po after 4 to 24 hrs; type: organism-based, Mesocricetus auratus; set-up: dose 20 mg/kg, route oral; details: in vivo
Rattus norvegicus [13] = assay: Prodrug activation in Sprague-Dawley rat liver assessed as compound triphosphate form at 2 mg/kg, po after 4 to 24 hrs; type: organism-based; set-up: dose 2 mg/kg, route oral; details: in vivo

| EC50 (Hepatitis C virus [1]) [µM] | IC50 (Hepatitis C virus [3]) [µM] | remaining at 1 h, 10 µM (adenosine deaminase) [%] | SMILES | CC50 at 24 h [2] [µM] | further results |
| --- | --- | --- | --- | --- | --- |
| 4.07 | 0.73 |  | C[C@@]1(O)[C@H](O)[C@@H](CO)O[C@H]1n1ccc(N)nc1=O | > 89 |  |
| 0.05 |  |  | CC(C)(C)C(=O)SCCOP(=O)(OCCSC(=O)C(C)(C)C)OC[C@H]1O[C@@H](n2cnc3c(=O)[nH]c(N)nc32)[C@](C)(O)[C@@H]1O |  |  |
| 0.35 | 6.83 | 94 | C[C@@]1(O)[C@H](O)[C@@H](CO)O[C@H]1n1cnc2c(N)ncnc21 | 66 | clearance [4]: > 200 mL/min/kg |
| 3.25 | 0.25 |  | C[C@@]1(O)[C@H](O)[C@@H](CO)O[C@H]1n1cnc2c(=O)[nH]c(N)nc21 [2'-B-METHYL-GUANOSINE] | > 89 |  |
| 1.98 | 0.31 | 100 | C[C@@]1(O)[C@H](O)[C@@H](CO)O[C@H]1c1ccc2c(N)ncnn12 | 85 | clearance [5]: 6.67 mL/min/kg; Vd [6]: 1.66 L/kg; half-life [7]: > 7 h; bioavailability [8]: 70%; Drug metabolism (Hepatocyte): Active; Drug metabolism (Syrian golden hamster [9]): Active; Drug metabolism (Rattus norvegicus [10]): Active; bioavailability [11]: 50%; Drug metabolism (Huh-7): Not Active |
| > 89 | 13.4 |  | C[C@@]1(O)[C@H](O)[C@@H](CO)O[C@H]1c1c[nH]c(N)nc1=O | > 89 |  |
| > 89 | 13.4 |  | C[C@@]1(O)[C@H](O)[C@@H](CO)O[C@H]1c1c[nH]c(=O)[nH]c1=O | > 89 |  |
| > 89 | 0.19 |  | C[C@@]1(O)[C@H](O)[C@@H](CO)O[C@H]1c1cnc2c(=O)[nH]c(N)nn12 | > 89 |  |
| 15.2 | 1.32 |  | C[C@@]1(O)[C@H](O)[C@@H](CO)O[C@H]1n1ccc(=O)[nH]c1=O | > 89 |  |
| 9.54 |  |  | CC(C)(C)C(=O)SCCOP(=O)(OCCSC(=O)C(C)(C)C)OC[C@H]1O[C@@H](c2cnc3c(=O)[nH]c(N)nn23)[C@](C)(O)[C@@H]1O |  |  |
| 1.28 | 2.1 | 55 | C[C@@]1(O)[C@H](O)[C@@H](CO)O[C@H]1c1cnc2c(N)ncnn12 | > 89 |  |

| SMILES | EC50 (Hepatitis C virus [1]) [µM] | IC50 (Hepatitis C virus [3]) [µM] | remaining at 1 h, 10 µM (adenosine deaminase) [%] | CC50 at 24 h [2] [µM] | further results |
| --- | --- | --- | --- | --- | --- |
| C[C@@]1(O)[C@H](O)[C@@H](CO)O[C@H]1n1ccc2c(N)ncnc21 [BETA-2'-C-METHYL-7-DEAZA-ADENOSINE] | 0.08 | 0.3 | 98 | > 89 | Drug metabolism (Syrian golden hamster [12]): Active; Drug metabolism (Rattus norvegicus [13]): Active |

— ChEMBL document CHEMBL2029282, “Synthesis and characterization of 2'-C-Me branched C-nucleosides as HCV polymerase inhibitors” (Bioorg Med Chem Lett, 2012)
